Data taken from PubChem BioAssay.
A number with no mark means an inactive call. Inconclusive results are not listed. Active and inactive are the calls of the source.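 Rule for the calls, unless noted: active = viability at or below 27.92% in each of two runs, the all-compound median minus 4 SD; inconclusive = no clear call, values can overlap the other calls; inactive = the rest.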

Legend:
[1] = OD615 S. cerevisiae growth inhibition, permissive medium, pilot counter-assay, permissive growth control for S. cerevisiae lifespan shortening project (AID 705;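 active = growth inhibition above 25% in both replicates, a cutoff set 3 SD above the mean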); conditions: OD615, 24 h, at 10 µM, hits give high values
Method in brief: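 Material: engineered DeaD yeast; compound dosing: one dose 10 µM, DMSO 0.25% final; measure: yeast growth inhibition indicated by reduced 24 h OD615; detection: OD615 turbidity read; incubation: cells pre-grown 4 h, then 24 h compound exposure, 30 °C humidified; medium: permissive synthetic complete medium with raffinose and galactose carbon sources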

[2] = Restrictive medium S. cerevisiae growth inhibition, OD615, pilot screen of yeast lifespan reduction project, restrictive growth control (AID 706;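 active = growth inhibition above a set limit, 3 SD over mean compound inhibition, in both replicates, cut at about 43% in these data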;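 note: modified DeaD lifespan yeast strain shifted to restrictive glucose medium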); conditions: OD615, 48 h, at 10 µM, hits give high values
Method in brief: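 material = engineered S. cerevisiae DeaD strain | medium = glucose-based CSMM-D restrictive medium | times = 4 h pre-incubation, 48 h exposure at 30 °C | technique = OD615 absorbance reading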

[3] = viability gain of MRP-1-high H69AR cells under doxorubicin, pilot screen, MRP-1 activator project, CellTiter-Glo, duplicate (AID 807;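 active = viability increase at or above a cutoff of the median across tested compounds plus 3 SD, cut at about 8.5% in these data, passing the limit was not always enough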;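 note: compound pretreatment 18-22 h then 72 h combined with doxorubicin; 0% = doxorubicin alone and 100% = vehicle without doxorubicin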); conditions: H69AR viability with doxorubicin, CellTiter-Glo luminescence; at 10 µM; hits give high values
[4] = growth suppression of beta-catenin knockout HCT116, pilot screen, human colon tumor cells (AID 823;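 active = cell viability at or below a set limit in both duplicate runs, the limit being the all-compound median minus 4 SD, cut at about 23% in these data, passing the limit was not always enough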;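 note: 0% = wells killed by 20 µM Hyamine and 100% = untreated DMSO cell wells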); conditions: CellTiter-Glo, 60 h, at 10 µM, hits give low values
[5] = growth suppression of PTEN-deleted HCT116, pilot screen, cell-based, HCT116 clonal line, CellTiter-Glo (AID 824); conditions: 60 h, at 10 µM, hits give low values;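 note: 0% = 20 µM Hyamine control and 100% = vehicle cell control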
[6] = inhibitors of the yeast RAM network, pilot screen, dse1pr::URA3 reporter, 5-FOA selection (AID 869;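 active = inhibition over a set limit, the all-compound mean plus 3 SD, in both replicate runs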;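 note: 0% = DMSO wells with no growth and 100% = 10 µM 1-NA-PP1 with full growth; RAM network block rescues cells from 5-FOA so hits raise OD615 growth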); conditions: S. cerevisiae dse1pr::URA3 5-FOA growth, OD615, 2 d; at 10 µM; hits give high values; strain carries analog-sensitive mutant Cbk1 kinase

Structure (SMILES): Brc1ccccc1-c1nnc(CSc2nnc3sc4ccccc4n23)o1
- growth inhibition [1]: 16.1%
- growth inhibition [2]: 64.8% (active)
- viability increase [3]: -3.18%
- viability [4]: 96.1%
- viability [5]: 91.7%
- inhibition [6]: 2.15%

Structure (SMILES): O=C(O)CC1C(=O)NCCN1C/C=C/c1ccccc1 (centres undefined)
- growth inhibition [1]: -17.1%
- growth inhibition [2]: -16.1%
- viability increase [3]: -2.39%
- viability [4]: 105%
- viability [5]: 93.1%
- inhibition [6]: 3.62%

Structure (SMILES): CCOC(=O)c1ccc(NC(=O)c2cc3ccccc3o2)cc1
- growth inhibition [1]: -5.56%
- growth inhibition [2]: -8.95%
- viability increase [3]: 1.54%
- viability [4]: 86.2%
- viability [5]: 86.6%
- inhibition [6]: 1%

Structure (SMILES): CCCCCCC1C(C#N)=C(N)OC2=C1C(=O)CC(C)(C)C2 (centres undefined)
- growth inhibition [1]: -34.7%
- growth inhibition [2]: -40.1%
- viability increase [3]: -2.49%
- viability [4]: 102%
- viability [5]: 96.7%
- inhibition [6]: 0.505%

Structure (SMILES): COc1ccc(OC)c(NC(=O)CN(c2ccc(C(C)C)cc2)S(=O)(=O)c2c(C)noc2C)c1
- growth inhibition [1]: -11.5%
- growth inhibition [2]: -12.1%
- viability increase [3]: -4.81%
- viability [4]: 56.5%
- viability [5]: 48.1%
- inhibition [6]: 2.27%

Structure (SMILES): Clc1ccccc1-c1nnc2sc(-c3ccncc3)nn12
- growth inhibition [1]: -1.33%
- growth inhibition [2]: 19.3%
- viability increase [3]: -3.61%
- viability [4]: 106%
- viability [5]: 90.8%
- inhibition [6]: 0.635%

Structure (SMILES): O=C(Cn1c(=O)sc2ccccc21)NCc1ccccn1
- growth inhibition [1]: 1.44%
- growth inhibition [2]: -6.78%
- viability increase [3]: -1.78%
- viability [4]: 104%
- viability [5]: 93.4%
- inhibition [6]: 1.19%

Structure (SMILES): CCOc1ccc(-c2nc(CSCC(=O)N3CCN(c4cccc(OC)c4)CC3)c(C)o2)cc1
- growth inhibition [1]: 5.25%
- growth inhibition [2]: 19.7%
- viability increase [3]: -2.52%
- viability [4]: 34%
- viability [5]: 47.4%
- inhibition [6]: 1.53%

Structure (SMILES): CCOC(=O)CSc1nc2c(c(=O)n(C)c(=O)n2C)n1Cc1ccccc1F
- growth inhibition [1]: -8.61%
- growth inhibition [2]: 2.55%
- viability increase [3]: 0.38%
- viability [4]: 95.9%
- viability [5]: 93.6%
- inhibition [6]: 2%

Structure (SMILES): CC(C)Oc1ccc(NC(=O)Oc2ccccc2)cc1
- growth inhibition [1]: -4.28%
- growth inhibition [2]: -8.55%
- viability increase [3]: -0.53%
- viability [4]: 97.4%
- viability [5]: 96.8%
- inhibition [6]: 2.38%

Structure (SMILES): CCC(C)(C(=O)NC1CCCC1)N(C(=O)CNC(C)=O)c1ccc(C)cc1 (centres undefined)
- growth inhibition [1]: -1.46%
- growth inhibition [2]: -5.89%
- viability increase [3]: -0.57%
- viability [4]: 94.2%
- viability [5]: 96.7%
- inhibition [6]: 2.1%

Structure (SMILES): CCCCSc1nc2c(c(=O)[nH]c(=O)n2C)n1CCc1ccccc1
- growth inhibition [1]: -16.6%
- growth inhibition [2]: -9.86%
- viability increase [3]: -3.38%
- viability [4]: 84.1%
- viability [5]: 85.9%
- inhibition [6]: 2.35%

Structure (SMILES): Cn1c(SCc2ccccc2Cl)nnc1-c1cnccn1
- growth inhibition [1]: -2.59%
- growth inhibition [2]: -7.88%
- viability increase [3]: -1.15%
- viability [4]: 103%
- viability [5]: 102%
- inhibition [6]: 2.44%

Structure (SMILES): Cc1ccc(Cl)cc1N1CCN(C(=O)CCS(=O)(=O)c2cccc3nonc23)CC1
- growth inhibition [1]: 3.25%
- growth inhibition [2]: -4.52%
- viability increase [3]: -3.47%
- viability [4]: 79.5%
- viability [5]: 75.4%
- inhibition [6]: 0.805%

Structure (SMILES): CCOC(=O)C1Cn2c(nc3c(c2=O)C2(CCCC2)Cc2ccccc2-3)S1 (centres undefined)
- growth inhibition [1]: -15.5%
- growth inhibition [2]: -1.87%
- viability increase [3]: -3.9%
- viability [4]: 84.2%
- viability [5]: 77.4%
- inhibition [6]: 2.23%

Structure (SMILES): C1=C(c2ccccc2)CCN(c2nc3ccccc3n3cnnc23)C1
- growth inhibition [1]: -7.88%
- growth inhibition [2]: 11.2%
- viability increase [3]: -3.98%
- viability [4]: 90.4%
- viability [5]: 86.8%
- inhibition [6]: 0.34%

Structure (SMILES): COc1cc(Cl)c(S(=O)(=O)N2CCN(Cc3ccc4c(c3)OCO4)CC2)cc1Cl
- growth inhibition [1]: -9.75%
- growth inhibition [2]: -4.02%
- viability increase [3]: -2.17%
- viability [4]: 84.2%
- viability [5]: 82.2%
- inhibition [6]: 1.04%

Structure (SMILES): CCOC(=O)c1cc2c(=O)n3ccccc3nc2n(Cc2ccco2)c1=NC(=O)c1cccnc1
- growth inhibition [1]: -1.49%
- growth inhibition [2]: 14%
- viability increase [3]: 3.61%
- viability [4]: 99.5%
- viability [5]: 99%
- inhibition [6]: 1.91%

Structure (SMILES): COCCNc1oc(-c2ccccc2Cl)nc1C#N
- growth inhibition [1]: -7.99%
- growth inhibition [2]: -2.94%
- viability increase [3]: -0.81%
- viability [4]: 111%
- viability [5]: 89.3%
- inhibition [6]: 1.51%
